Assay results taken from ChEMBL document CHEMBL1250448, “Inhibitor hijacking of Akt activation” (Nat Chem Biol, 2009).

Legend:
[1] = target: RAF proto-oncogene serine/threonine-protein kinase (Homo sapiens) (UniProt P04049); assay: Inhibition of RAF1 at 1 uM in presence of 100 uM ATP by Select Screen kinase assay relative to untreated control
Method in brief: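 Commercial SelectScreen profiling panel of 220 purified kinases. Each kinase was tested at a single inhibitor concentration of 1 μM, and activity was expressed as percent inhibition.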

[2] = target: T1, Activin receptor type-1B (Homo sapiens) (UniProt P36896); assay: Inhibition of ACVR1B at 1 uM in presence of 10 uM ATP by Select Screen kinase assay relative to untreated control
T1 sequence (whole entry): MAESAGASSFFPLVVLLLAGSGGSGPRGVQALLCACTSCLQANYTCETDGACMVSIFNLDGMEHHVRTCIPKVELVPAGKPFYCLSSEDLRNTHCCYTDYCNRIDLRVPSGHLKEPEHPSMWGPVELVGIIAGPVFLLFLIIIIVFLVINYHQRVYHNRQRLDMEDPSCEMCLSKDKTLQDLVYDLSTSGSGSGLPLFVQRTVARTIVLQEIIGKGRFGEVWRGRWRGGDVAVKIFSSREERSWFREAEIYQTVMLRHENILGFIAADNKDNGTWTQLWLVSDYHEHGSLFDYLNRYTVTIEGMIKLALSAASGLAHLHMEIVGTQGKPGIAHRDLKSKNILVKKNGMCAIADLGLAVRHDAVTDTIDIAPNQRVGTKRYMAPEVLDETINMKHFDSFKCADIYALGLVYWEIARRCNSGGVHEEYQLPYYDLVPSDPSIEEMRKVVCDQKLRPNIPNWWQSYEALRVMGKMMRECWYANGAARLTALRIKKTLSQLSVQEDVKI
Method in brief: (§1)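 Single-point screen at 1 μM against a panel of 220 purified kinases, run by Invitrogen staff as a SelectScreen profiling service. Read-out is percent inhibition of kinase activity.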

[3] = target: Ephrin type-A receptor 4 (Homo sapiens) (UniProt P54764); assay: Inhibition of EPHA4 at 1 uM in presence of 100 uM ATP by Select Screen kinase assay relative to untreated control; method in brief: as §1
Chain of Ephrin type-A receptor 4 (Homo sapiens) (P54764 whole entry): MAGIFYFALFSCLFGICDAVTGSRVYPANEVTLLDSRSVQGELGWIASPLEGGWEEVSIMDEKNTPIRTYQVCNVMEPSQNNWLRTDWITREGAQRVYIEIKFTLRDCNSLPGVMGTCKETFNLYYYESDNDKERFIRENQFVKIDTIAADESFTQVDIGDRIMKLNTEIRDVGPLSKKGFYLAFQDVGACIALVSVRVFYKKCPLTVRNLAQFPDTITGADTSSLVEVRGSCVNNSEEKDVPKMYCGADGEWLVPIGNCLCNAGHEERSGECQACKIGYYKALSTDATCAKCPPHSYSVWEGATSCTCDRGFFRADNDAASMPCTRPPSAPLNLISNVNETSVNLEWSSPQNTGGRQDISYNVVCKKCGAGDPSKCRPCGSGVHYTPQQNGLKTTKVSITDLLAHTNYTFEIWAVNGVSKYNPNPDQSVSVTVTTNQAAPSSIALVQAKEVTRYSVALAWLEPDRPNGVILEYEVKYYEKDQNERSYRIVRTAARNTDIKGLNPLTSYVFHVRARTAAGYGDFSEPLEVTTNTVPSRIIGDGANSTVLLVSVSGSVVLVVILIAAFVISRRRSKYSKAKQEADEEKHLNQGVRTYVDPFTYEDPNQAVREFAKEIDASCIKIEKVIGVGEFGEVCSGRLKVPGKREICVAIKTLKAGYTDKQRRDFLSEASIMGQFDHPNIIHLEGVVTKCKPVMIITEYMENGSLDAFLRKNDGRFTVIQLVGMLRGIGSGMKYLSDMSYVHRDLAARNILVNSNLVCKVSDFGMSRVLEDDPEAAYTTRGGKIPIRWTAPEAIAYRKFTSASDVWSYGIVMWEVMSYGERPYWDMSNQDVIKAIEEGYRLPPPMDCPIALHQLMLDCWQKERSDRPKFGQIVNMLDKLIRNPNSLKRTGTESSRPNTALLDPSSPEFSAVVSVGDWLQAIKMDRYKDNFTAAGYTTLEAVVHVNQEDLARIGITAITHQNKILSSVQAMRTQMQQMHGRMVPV

[4] = target: T2, Ephrin type-B receptor 2 (Homo sapiens) (UniProt P29323); assay: Inhibition of EPHB2 at 1 uM in presence of 10 uM ATP by Select Screen kinase assay relative to untreated control; method in brief: as §1
T2 sequence (whole entry): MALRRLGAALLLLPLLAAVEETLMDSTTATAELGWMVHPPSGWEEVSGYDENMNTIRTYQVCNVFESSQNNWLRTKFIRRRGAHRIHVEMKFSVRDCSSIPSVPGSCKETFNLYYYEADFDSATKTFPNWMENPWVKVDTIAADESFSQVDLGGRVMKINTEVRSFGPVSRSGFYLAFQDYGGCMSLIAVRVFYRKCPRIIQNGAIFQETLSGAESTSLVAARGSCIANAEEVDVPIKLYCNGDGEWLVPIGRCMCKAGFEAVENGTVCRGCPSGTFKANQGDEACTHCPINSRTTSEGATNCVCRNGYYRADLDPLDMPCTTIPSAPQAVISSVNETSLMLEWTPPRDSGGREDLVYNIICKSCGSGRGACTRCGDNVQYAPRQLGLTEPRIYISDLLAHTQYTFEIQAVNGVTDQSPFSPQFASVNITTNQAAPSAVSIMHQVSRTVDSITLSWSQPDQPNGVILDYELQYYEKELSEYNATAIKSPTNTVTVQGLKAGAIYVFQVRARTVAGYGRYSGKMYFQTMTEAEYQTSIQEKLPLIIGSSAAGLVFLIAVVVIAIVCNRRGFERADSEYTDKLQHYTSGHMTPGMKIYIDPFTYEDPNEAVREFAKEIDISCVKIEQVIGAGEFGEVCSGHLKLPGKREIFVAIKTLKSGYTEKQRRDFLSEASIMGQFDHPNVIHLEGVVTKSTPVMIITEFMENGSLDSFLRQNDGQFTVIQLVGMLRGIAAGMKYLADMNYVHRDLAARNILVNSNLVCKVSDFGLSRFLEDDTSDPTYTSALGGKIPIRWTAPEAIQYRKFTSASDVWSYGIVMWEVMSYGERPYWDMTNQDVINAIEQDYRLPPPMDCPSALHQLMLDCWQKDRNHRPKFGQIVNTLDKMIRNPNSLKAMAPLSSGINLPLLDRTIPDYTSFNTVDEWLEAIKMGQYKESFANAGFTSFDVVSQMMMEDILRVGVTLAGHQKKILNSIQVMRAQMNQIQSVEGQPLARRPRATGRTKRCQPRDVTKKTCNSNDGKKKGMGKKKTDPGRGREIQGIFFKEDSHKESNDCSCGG

[5] = target: Fibroblast growth factor receptor 3 (Homo sapiens) (UniProt P22607); assay: Inhibition of FGFR3 at 1 uM in presence of 10 uM ATP by Select Screen kinase assay relative to untreated control
Chain of Fibroblast growth factor receptor 3 (Homo sapiens) (P22607 23-806 limits assumed): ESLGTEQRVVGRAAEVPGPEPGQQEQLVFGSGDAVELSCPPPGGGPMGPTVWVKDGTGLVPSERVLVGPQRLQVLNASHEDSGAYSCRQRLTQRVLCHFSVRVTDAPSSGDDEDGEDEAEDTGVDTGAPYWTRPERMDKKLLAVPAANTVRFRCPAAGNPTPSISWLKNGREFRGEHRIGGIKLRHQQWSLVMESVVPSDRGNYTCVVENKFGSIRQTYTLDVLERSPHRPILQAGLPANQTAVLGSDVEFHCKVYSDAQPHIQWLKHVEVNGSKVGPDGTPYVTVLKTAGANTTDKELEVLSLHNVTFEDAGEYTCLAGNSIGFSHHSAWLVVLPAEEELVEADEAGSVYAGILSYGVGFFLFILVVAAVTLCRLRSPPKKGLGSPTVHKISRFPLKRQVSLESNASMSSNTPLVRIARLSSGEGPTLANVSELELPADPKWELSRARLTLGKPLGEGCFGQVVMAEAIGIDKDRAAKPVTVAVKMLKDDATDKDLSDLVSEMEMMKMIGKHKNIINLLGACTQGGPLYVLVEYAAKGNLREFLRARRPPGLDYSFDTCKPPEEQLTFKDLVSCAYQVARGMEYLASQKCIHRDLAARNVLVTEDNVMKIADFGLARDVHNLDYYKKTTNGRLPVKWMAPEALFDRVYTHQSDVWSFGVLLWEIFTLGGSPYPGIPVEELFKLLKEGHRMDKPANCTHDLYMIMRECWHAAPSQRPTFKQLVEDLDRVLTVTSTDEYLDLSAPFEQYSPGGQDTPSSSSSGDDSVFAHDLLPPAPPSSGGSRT
Method in brief: (§2)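 Single-concentration profiling at 1 μM against a panel of 220 purified kinases, run as an outsourced SelectScreen kinase profiling service. Activity is expressed as percent inhibition.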

[6] = target: Tyrosine-protein kinase Fgr (Homo sapiens) (UniProt P09769); assay: Inhibition of FGR at 1 uM in presence of 10 uM ATP by Select Screen kinase assay relative to untreated control; method in brief: as §2
Chain of Tyrosine-protein kinase Fgr (Homo sapiens) (P09769 2-529 limits assumed): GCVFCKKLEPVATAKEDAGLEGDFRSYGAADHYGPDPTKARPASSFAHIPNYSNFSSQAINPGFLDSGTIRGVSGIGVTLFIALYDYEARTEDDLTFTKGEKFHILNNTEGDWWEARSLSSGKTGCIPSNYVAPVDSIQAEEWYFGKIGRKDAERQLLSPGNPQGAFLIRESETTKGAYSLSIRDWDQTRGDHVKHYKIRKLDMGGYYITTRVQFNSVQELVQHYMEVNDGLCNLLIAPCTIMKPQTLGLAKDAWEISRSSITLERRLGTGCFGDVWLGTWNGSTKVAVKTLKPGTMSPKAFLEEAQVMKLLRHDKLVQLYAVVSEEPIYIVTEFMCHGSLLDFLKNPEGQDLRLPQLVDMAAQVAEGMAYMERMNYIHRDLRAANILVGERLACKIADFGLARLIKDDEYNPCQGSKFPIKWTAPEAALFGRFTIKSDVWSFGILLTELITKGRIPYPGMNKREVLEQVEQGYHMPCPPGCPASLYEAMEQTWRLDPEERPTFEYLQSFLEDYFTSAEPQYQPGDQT

[7] = target: Vascular endothelial growth factor receptor 1 (Homo sapiens) (UniProt P17948); assay: Inhibition of FLT1 at 1 uM in presence of 100 uM ATP by Select Screen kinase assay relative to untreated control; method in brief: as §2
Chain of Vascular endothelial growth factor receptor 1 (Homo sapiens) (P17948 whole entry): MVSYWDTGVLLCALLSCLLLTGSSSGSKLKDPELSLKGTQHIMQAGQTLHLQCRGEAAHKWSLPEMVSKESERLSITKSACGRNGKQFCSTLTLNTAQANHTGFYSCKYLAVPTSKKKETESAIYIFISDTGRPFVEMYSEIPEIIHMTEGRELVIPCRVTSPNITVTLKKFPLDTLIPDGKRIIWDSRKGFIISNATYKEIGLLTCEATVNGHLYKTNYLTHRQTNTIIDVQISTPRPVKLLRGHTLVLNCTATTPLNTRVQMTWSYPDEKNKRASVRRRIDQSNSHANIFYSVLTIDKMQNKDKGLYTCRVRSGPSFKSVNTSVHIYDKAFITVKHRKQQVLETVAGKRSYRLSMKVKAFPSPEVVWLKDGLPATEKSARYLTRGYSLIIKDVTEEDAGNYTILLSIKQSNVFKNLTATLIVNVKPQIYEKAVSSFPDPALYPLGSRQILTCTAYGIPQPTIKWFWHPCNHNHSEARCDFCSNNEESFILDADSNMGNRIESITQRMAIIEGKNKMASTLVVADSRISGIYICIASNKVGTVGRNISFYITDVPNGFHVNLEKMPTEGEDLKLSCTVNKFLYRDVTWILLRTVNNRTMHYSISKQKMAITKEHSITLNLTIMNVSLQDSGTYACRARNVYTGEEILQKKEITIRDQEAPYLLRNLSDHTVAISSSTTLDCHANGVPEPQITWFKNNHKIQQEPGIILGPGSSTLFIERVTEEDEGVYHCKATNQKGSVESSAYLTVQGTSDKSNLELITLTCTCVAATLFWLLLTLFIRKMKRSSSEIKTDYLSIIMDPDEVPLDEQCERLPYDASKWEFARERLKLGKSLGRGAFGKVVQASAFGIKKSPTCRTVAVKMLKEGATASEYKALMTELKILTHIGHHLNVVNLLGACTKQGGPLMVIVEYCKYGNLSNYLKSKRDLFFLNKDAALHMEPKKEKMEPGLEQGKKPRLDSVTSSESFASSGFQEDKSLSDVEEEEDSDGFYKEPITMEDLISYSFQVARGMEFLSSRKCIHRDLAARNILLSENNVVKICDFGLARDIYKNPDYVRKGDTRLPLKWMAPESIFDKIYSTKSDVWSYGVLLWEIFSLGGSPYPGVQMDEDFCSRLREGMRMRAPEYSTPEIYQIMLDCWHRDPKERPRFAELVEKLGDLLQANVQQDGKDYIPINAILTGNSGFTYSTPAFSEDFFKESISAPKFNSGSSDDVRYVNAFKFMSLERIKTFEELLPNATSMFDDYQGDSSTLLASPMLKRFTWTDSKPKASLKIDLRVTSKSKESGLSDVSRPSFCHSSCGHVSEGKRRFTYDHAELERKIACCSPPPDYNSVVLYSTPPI

[8] = target: T3, Megakaryocyte-associated tyrosine-protein kinase (Homo sapiens) (UniProt P42679); assay: Inhibition of MATK at 1 uM in presence of 10 uM ATP by Select Screen kinase assay relative to untreated control; method in brief: as §2
T3 sequence (whole entry): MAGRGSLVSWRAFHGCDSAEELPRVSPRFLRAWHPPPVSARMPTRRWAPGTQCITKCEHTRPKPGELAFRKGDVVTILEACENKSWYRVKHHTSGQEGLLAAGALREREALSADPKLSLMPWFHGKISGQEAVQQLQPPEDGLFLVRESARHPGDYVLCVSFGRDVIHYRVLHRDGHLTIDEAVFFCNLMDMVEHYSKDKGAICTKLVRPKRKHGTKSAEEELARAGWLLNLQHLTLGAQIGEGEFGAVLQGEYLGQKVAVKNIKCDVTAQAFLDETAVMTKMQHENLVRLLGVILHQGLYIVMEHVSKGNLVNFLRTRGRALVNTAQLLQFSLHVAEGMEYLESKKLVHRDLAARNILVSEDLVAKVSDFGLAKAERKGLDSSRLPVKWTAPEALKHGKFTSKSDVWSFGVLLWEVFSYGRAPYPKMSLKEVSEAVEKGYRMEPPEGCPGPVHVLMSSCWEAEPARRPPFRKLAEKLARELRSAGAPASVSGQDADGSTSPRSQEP

Chain of RAF proto-oncogene serine/threonine-protein kinase (Homo sapiens) (P04049 whole entry): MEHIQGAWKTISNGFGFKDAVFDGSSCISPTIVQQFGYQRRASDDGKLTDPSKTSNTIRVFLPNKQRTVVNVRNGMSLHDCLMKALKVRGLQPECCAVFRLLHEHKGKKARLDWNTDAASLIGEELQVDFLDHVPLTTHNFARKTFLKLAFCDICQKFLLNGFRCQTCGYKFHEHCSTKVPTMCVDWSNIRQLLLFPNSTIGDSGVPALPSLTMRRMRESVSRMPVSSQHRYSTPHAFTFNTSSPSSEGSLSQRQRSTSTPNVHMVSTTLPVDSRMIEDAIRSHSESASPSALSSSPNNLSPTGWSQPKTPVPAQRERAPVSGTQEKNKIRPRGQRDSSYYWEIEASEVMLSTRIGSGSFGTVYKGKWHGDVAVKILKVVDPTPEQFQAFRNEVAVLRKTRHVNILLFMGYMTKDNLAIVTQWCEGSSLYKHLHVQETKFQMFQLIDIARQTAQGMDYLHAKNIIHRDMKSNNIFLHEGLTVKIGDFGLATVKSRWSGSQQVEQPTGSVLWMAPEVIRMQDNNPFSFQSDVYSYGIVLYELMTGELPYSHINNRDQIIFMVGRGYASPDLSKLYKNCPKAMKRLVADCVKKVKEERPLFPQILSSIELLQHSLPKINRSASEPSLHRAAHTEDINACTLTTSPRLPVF

Structure (SMILES) | inhibition [1] | inhibition [2] | inhibition [3] | inhibition [4] | inhibition [5] | inhibition [6] | inhibition [7] | inhibition [8]
COc1ccccc1N1CCN(c2ncnc3[nH]nc(Br)c23)CC1 | 12% | -2% | 9% | 7% | 23% | 8% | 20% | -1%
Cc1n[nH]c2ccc(-c3cncc(OC[C@@H](N)Cc4c[nH]c5ccccc45)c3)cc12 | 81% | 0% | -4% | 1% | -1% | 36% | -2% | -10%
O=C(NCCCNc1nc(Nc2cccc(NC(=O)N3CCCC3)c2)ncc1I)c1cccs1 | 43% | 7% | 11% | 7% | 43% | 29% | 52% | 3%
